Experimental data taken from ChEMBL document CHEMBL2163250, “Carbonylhydrazide-based molecular tongs inhibit wild-type and mutated HIV-1 protease dimerization” (J Med Chem, 2012).
pKi: −log10 of the molar value. Values after ≈ are worked out from the molar mass of the structure shown. Blank lines part the entries; values can stand above or below the compound they belong to. Active and inactive are the calls of the source. The calls are words filed in the database; no cut-off is given here.

Legend:
[1] = molecular target: Protease (Human immunodeficiency virus 1) (UniProt Q9YQ12); assay: Inhibition of HIV1 protease dimerization expressed in Escherichia coli Rosetta(DE3) using DABCYL-gamma-abu-Ser-Gln-Asn-Tyr-Pro-Ile-Val-Gln-EDANS as substrate at 28 uM by fluorimetric assay
Protease (Human immunodeficiency virus 1), sequence (Q9YQ12 as listed by the source): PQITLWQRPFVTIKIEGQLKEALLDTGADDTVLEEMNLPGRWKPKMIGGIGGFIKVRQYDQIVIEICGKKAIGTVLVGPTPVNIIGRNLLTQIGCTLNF

Protease = Protease (Human immunodeficiency virus 1, UniProt Q9YQ12); assay: Inhibition of HIV1 protease dimerization expressed in Escherichia coli Rosetta(DE3) using DABCYL-gamma-abu-Ser-Gln-Asn-Tyr-Pro-Ile-Val-Gln-EDANS as substrate by Zhang-Poorman kinetic analysis
Protease, sequence (Q9YQ12 whole entry): as the sequence (Q9YQ12 as listed by the source) above
In short: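 Recombinant PR expressed in E. coli Rosetta (DE3)pLysS from a pET-9 vector. Fluorogenic substrate at 5.2 μM (ex 340, em 490 nm) in 100 mM sodium acetate, 1 mM EDTA, 1 M NaCl, pH 4.7, 30 °C, final DMSO 3% (v/v). At least six enzyme concentrations (5.33–18.6 nM) and inhibitor 0.5–28 μM. Kid from Zhang–Poorman analysis, at least triplicate.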

[2] = molecular target: Protease (Human immunodeficiency virus 1) (UniProt Q9YQ12); assay: Inhibition of HIV1 protease dimerization expressed in Escherichia coli Rosetta(DE3) at 5 uM by 1-Anilino-8-naphthalene sulfonate-based fluorescent probe binding assay
In short: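 Recombinant PR (350 nM) in 100 mM sodium acetate, 1 M NaCl, 1 mM EDTA, pH 4.7, incubated at 25 °C with or without 5 μM inhibitor. ANS was then added at final 10–60 μM, with final DMSO 0.2% (v/v). Excitation 370 nm, emission 470 nm. Fluorescence was corrected for ANS plus inhibitor without enzyme, and each measurement was averaged over five reads.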

[3] = Chemical stability in RPMI medium up to 48 hrs in presence of 20% fetal calf serum; format: physicochemical; details: cattle
In short: (§1)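 Inhibitor incubated at 37 °C in RPMI culture medium with 20% fetal calf serum for up to 2 days. Incubations stopped with ethanol, cooled to 4 °C and centrifuged, and the supernatant analysed by HPLC. Half-life came from least-squares linear regression of a semilog plot of remaining inhibitor versus incubation time.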

[4] = Solubility of the compound; format: physicochemical
Sus scrofa = organism: Sus scrofa; assay: Inhibition of […] using Abz-Thr-Ile-Nle-(p-NO2-Phe)-Gln-Arg-NH2 as substrate at 10 uM by fluorimetric analysis
In short: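 Pepsin from porcine gastric mucosa assayed fluorometrically in 10 mM NaHCOO, pH 3.5, with 20 μM Abz-Thr-Ile-Nle-(p-NO₂-Phe)-Gln-Arg-NH₂ substrate (Km 13.3 μM). Excitation 337 nm, emission 410 nm. Compounds were tested at 10 μM.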

[5] = Inhibition of HIV1 protease MDR-HM mutant dimerization expressed in Escherichia coli Rosetta(DE3) using DABCYL-gamma-abu-Ser-Gln-Asn-Tyr-Pro-Ile-Val-Gln-EDANS as substrate by Zhang-Poorman kinetic analysis; parameters: species or system Human immunodeficiency virus 1
In short: (§2)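 Recombinant protease produced in E. coli Rosetta (DE3)pLysS from a pET-9 vector. Fluorimetric assay (ex 340, em 490 nm) run in 100 mM sodium acetate, 1 mM EDTA, 1 M NaCl, pH 4.7, at 30 °C with 3% (v/v) final DMSO. Substrate held at 5.2 μM, at least six enzyme concentrations (5.33−18.6 nM), inhibitor 0.5−28 μM. Kid derived from Zhang−Poorman analysis. At least triplicate.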

[6] = Inhibition of HIV1 protease ANAM-11 mutant dimerization expressed in Escherichia coli Rosetta(DE3) using DABCYL-gamma-abu-Ser-Gln-Asn-Tyr-Pro-Ile-Val-Gln-EDANS as substrate by Zhang-Poorman kinetic analysis; parameters: species or system Human immunodeficiency virus 1; in short: as §2
Renin (Homo sapiens) = molecular target: T1, Renin (Homo sapiens) (UniProt P00797); assay: Inhibition of recombinant renin using Arg-Glu(EDANS)-Ile-His-Pro-Phe-His-Leu-Val-Ile-His-Thr-Lys-(DABCYL)-Arg as substrate at 10 uM by fluorimetric analysis
T1 sequence (whole entry): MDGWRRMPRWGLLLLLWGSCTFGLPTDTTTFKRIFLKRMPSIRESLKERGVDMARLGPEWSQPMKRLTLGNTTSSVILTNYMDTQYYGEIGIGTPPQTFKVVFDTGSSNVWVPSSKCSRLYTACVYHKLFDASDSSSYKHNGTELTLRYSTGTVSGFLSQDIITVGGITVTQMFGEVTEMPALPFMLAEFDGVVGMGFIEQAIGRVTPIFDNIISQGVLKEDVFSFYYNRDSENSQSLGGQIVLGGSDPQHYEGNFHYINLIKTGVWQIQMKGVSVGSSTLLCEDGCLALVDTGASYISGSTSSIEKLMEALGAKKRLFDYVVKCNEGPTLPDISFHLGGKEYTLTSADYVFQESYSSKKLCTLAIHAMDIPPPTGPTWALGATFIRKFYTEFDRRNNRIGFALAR
In short: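 Renin activity read fluorometrically with the EDANS/DABCYL substrate (Km 3.3 μM) at 5 μM in 50 mM Tris–HCl, 100 mM NaCl, 1 mM EDTA, pH 8.0. Excitation 340 nm, emission 500 nm. Compounds were tested at 10 μM.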

[7] = Half life of the compound in RPMI medium in presence of 20% fetal calf serum; format: physicochemical; details: cattle, RPMI medium with 20% fetal calf serum; in short: as §1

inhibition [1]: 0%
Compound: CC(=O)NNC(=O)NNC(=O)CCNC(=O)CCCOc1ccc2ccc(OCCCC(=O)NCCC(=O)NNC(=O)NNC(C)=O)cc2c1

pKi (Protease): 6.25 | inhibition [2]: Active
Compound: COC(=O)[C@@H](NC(=O)[C@H](CC(C)C)NC(=O)[C@@H](NC(=O)CCCOc1ccc2ccc(OCCCC(=O)N[C@H](C(=O)N[C@@H](CC(C)C)C(=O)N[C@H](C(=O)OC)C(C)C)C(C)C)cc2c1)C(C)C)C(C)C

Compound: CC(C)[C@H](NC(=O)NNC(=O)NNC(=O)CCCOc1ccc2ccc(OCCCC(=O)NNC(=O)NNC(=O)N[C@H](C(N)=O)C(C)C)cc2c1)C(N)=O
Stability [3]: Stable | solubility [4]: 300 µg/mL (≈ 394 µM) | pKi (Protease): 6.15 | inhibition (Sus scrofa): inactive | pKi [5]: 5.80 | pKi [6]: 6.10 | inhibition (Renin (Homo sapiens)): inactive

inhibition [1]: 0%
Compound: COC(=O)CCNC(=O)NNC(=O)NNC(=O)CCCOc1ccc2ccc(OCCCC(=O)NNC(=O)NNC(=O)NCCC(=O)OC)cc2c1

inhibition [1]: 0%
Compound: CC(=O)NNC(=O)NNC(=O)[C@H](CCCCNC(=O)CCCOc1ccc2ccc(OCCCC(=O)NCCCC[C@H](NC(=O)OC(C)(C)C)C(=O)NNC(=O)NNC(C)=O)cc2c1)NC(=O)OC(C)(C)C

Compound: CC(=O)N[C@H](C(=O)N[C@H](C(=O)N[C@@H](CC(C)C)[C@@H](O)CC(=O)N[C@@H](C)C(=O)N[C@@H](CC(C)C)[C@@H](O)CC(=O)O)C(C)C)C(C)C
inhibition [2]: inactive

inhibition [1]: 0%
Compound: CC(C)[C@H](NC(=O)CCCOc1ccc2ccc(OCCCC(=O)O)cc2c1)C(=O)NNC(=O)[C@@H](NC(=O)OC(C)(C)C)C(C)C

inhibition [1]: 21%
Compound: CC(=O)NNC(=O)NNC(=O)[C@@H](NC(=O)CCCOc1ccc2ccc(OCCCC(=O)N[C@H](C(=O)NNC(=O)NNC(C)=O)C(C)C)cc2c1)C(C)C

Compound: COC(=O)[C@@H](NC(=O)[C@H](CC(C)C)NC(=O)[C@@H](NC(=O)CCCOc1ccc2ccc(OCCCC(=O)N[C@H](C(=O)NNC(=O)[C@@H](NC(=O)OC(C)(C)C)C(C)C)C(C)C)cc2c1)C(C)C)C(C)C
pKi (Protease): 7.05 | inhibition (Sus scrofa): inactive | half-life [7]: 24 h | inhibition [2]: Active | pKi [5]: 6.80 | pKi [6]: 7.00 | inhibition (Renin (Homo sapiens)): inactive

inhibition [2]: inactive
Compound: CC(C)(C)NC(=O)[C@@H]1C[C@@H]2CCCC[C@@H]2CN1C[C@@H](O)[C@H](Cc1ccccc1)NC(=O)[C@H](CC(N)=O)NC(=O)c1ccc2ccccc2n1

inhibition [1]: 13%
Compound: CNC(=O)NNC(=O)NNC(=O)CCCOc1ccc2ccc(OCCCC(=O)NNC(=O)NNC(=O)NC)cc2c1

Compound: COC(=O)[C@@H](NC(=O)[C@H](CC(C)C)NC(=O)[C@@H](NC(=O)CCCOc1ccc2ccc(OCCCC(=O)NNC(=O)NNC(=O)N[C@H](C(N)=O)C(C)C)cc2c1)C(C)C)C(C)C
pKi (Protease): 6.82 | inhibition (Sus scrofa): inactive | half-life [7]: 24 h | inhibition [2]: Active | pKi [5]: 6.57 | pKi [6]: 6.77 | inhibition (Renin (Homo sapiens)): inactive

inhibition [2]: inactive
Compound: CC(C)CN(C[C@@H](O)[C@H](Cc1ccccc1)NC(=O)O[C@H]1CCOC1)S(=O)(=O)c1ccc(N)cc1

Compound: CC(C)[C@H](NC(=O)CCCOc1ccc2ccc(OCCCC(=O)N[C@H](C(=O)NNC(=O)[C@@H](NC(=O)OC(C)(C)C)C(C)C)C(C)C)cc2c1)C(=O)NNC(=O)[C@@H](NC(=O)OC(C)(C)C)C(C)C
Stability [3]: Stable | pKi (Protease): 7.30 | inhibition (Sus scrofa): inactive | inhibition [2]: Active | pKi [5]: 6.80 | pKi [6]: 7.10 | inhibition (Renin (Homo sapiens)): inactive
